DNMT1 block = blocks human DNA methyltransferase DNMT1; P26358; DNMT1 molecular beacon, Hinp1I cleavage, fluorescence; inhibition (reported as % activation of signal), % at 10 µM; 360,000 compounds, 0.83% hits; in the data active = inhibition above about 50%
Target sequence (P26358 504-1616 limits assumed): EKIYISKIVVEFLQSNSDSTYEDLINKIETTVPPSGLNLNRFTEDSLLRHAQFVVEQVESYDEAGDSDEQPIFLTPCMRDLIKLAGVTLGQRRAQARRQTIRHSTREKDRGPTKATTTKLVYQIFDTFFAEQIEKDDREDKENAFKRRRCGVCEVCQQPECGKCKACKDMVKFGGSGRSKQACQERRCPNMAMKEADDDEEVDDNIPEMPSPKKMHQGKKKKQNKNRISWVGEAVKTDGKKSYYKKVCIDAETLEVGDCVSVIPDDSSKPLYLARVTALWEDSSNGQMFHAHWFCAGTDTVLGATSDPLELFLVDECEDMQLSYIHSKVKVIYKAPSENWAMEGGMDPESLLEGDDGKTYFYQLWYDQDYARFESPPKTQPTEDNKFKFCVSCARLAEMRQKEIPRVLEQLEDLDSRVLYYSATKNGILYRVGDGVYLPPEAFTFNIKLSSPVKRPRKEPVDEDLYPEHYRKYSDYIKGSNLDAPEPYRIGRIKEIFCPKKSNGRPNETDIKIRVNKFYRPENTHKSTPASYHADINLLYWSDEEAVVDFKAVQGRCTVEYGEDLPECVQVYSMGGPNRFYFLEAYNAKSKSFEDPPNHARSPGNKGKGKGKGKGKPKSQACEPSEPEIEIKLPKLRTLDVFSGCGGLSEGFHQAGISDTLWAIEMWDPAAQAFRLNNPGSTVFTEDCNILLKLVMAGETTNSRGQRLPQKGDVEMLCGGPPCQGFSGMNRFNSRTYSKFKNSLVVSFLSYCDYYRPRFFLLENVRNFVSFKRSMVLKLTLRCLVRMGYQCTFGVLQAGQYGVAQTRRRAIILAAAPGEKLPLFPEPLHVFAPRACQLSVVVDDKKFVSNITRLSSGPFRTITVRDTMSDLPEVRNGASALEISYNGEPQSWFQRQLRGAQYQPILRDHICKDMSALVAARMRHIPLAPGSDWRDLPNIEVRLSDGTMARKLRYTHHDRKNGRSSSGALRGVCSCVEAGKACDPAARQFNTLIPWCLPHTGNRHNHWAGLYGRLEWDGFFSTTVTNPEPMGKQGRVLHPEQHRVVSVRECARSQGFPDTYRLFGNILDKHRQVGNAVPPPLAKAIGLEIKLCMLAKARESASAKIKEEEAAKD
Scp1 inh = blocks human Scp-1 phosphatase activity; Recombinant Scp1, phosphopeptide, malachite green phosphate absorbance; inhibition, % at 20 µM; 340,000 compounds, 0.88% hits; AID 493091;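 active = inhibition above about 50% at 20 µM, limit read from the data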
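Test system: SCP-1 phosphatase catalytic domain, residues 76-261; measured by: colorimetric phosphate reagent with accelerator and stabiliser, absorbance at 630 nm; timing: enzyme reaction 45 min at room temperature, colour 5 min, stabilisation 30 min; also added: Phosphorylated 17-residue peptide substrate; compound dosing: one concentration, 20 µM, with 1.0% DMSO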
SUMO1-SIM PPI = alters human SUMO1 binding to SIM partners | P63165 | SUMO1 binding to a labelled peptide, TR-FRET, 1 h | 360,000 compounds, 0.33% hits | inhibition, % at 20 µM; in the data active = inhibition above about 37%
LMPTP inh = LMPTP (human) inhibition | P24666 | recombinant LMPTP-A, OMFP fluorogenic substrate, fluorescence intensity | inhibition, % at 20 µM | 360,000 compounds, 0.22% hits | AID 651560;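 active = compounds that cut the enzyme signal by at least half of the control window in the single-dose screen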
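material = LMPTP-A | quantity = 0.625 nM enzyme | reagent = OMFP substrate, 400 µM final | buffer or medium = Bis-Tris pH 6.0, DTT, detergent | detection = endpoint fluorescence intensity from OMFP dephosphorylation | dosing = single 20 µM dose | read-out basis = % inhibition relative to no-enzyme and uninhibited control wells | control set = no-enzyme and uninhibited controls | timing = 50 min at room temperature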
STEP inh = STEP (human) phosphatase inhibition. P54829. recombinant STEP, OMFP fluorogenic substrate, fluorescence. inhibition, % at 20 µM. 360,000 compounds, 0.25% hits;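 active = inhibition at 20 µM, scaled per plate between control wells, above about 37%, limit read from the data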
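Assay system: isolated STEP enzyme / Timing: 20 min at room temperature, dark / Doses: 20 µM, 1% DMSO / Technique: fluorescence intensity, excitation 480 nm, emission 540 nm / Reagent: fluorogenic phosphatase substrate OMFP at 25 µM final / Measure: percent inhibition scaled to no-enzyme and uninhibited-enzyme controls, plate-pattern corrected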
Scp-1 conf = confirmation of human Scp-1 phosphatase inhibitors | shares compounds with Scp1 inh | recombinant SCP-1 catalytic domain, phosphate release, malachite green absorbance | inhibition, % at 20 µM | 2,500 compounds, 61% hits
MG interference = colorimetric interference in Scp-1 counter-screen | shares compounds with Scp1 inh | apparent inhibition (interference), % at 20 µM | Colorimetric interference counterscreen, malachite green absorbance 630 nm | 2,500 tested, under 10 active | AID 540313;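 also: compounds added after enzyme reaction finished so only phosphate colour detection is probed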
Scp-1 Tm shift = Scp-1 (human) binding by thermal shift; shares compounds with Scp1 inh; Recombinant SCP1, Sypro Orange thermal shift Tm; thermal shift relative to vanadate control, % at 40 µM; 1,500 compounds, 25% hits; AID 540329;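 active = substances whose mean melting-temperature shift, as a percentage of the reference inhibitor's shift, reaches about 5.3%, limit read from the data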
Large screens that a line does not name were inactive (follow-up assays come after a bar, where shown). In the library only some 1.8% were active in any assay of this set; here they are far more common.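 The calls were made as follows, unless noted: active = inhibition of at least 30% at 20 µM; inactive = the rest.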

COc1cc(CNC(=O)C2CC(O)CN2C(=O)Nc2ccccc2)cc(OC)c1OC (configuration not stated)	none (no result: Scp1 inh)
CCOC(=O)c1cccc(Nc2nc(-c3cccnc3)nc3ccccc23)c1	none
C/C(N)=C(/C#N)C(=O)CSc1nc2ccccc2[nH]1	Scp1 inh 69.2 | Scp-1 conf 51.3 | MG interference inactive | Scp-1 Tm shift inactive
Cc1cccc(NC(=O)CNC(=O)c2ccc3nc[nH]c3c2)c1C	Scp1 inh 67.6 | Scp-1 conf 50.6 | MG interference inactive | Scp-1 Tm shift inactive
O=C(c1ccc2c(=O)n3c(nc2c1)CCCCC3)N1CCCCC1	none
O=C(NC1CCCCCC1)C1CCC(=O)N(Cc2ccccc2F)C1 (configuration not stated)	none
Cc1cccc(C)c1N=Nc1c(C)cc(O)cc1C	none
CCCCOC(=O)c1ccc(NC(=S)N2CCN(c3ncc4c(=O)c(C(=O)O)cn(CC)c4n3)CC2)cc1	none
COc1ccc(-n2c(NC(=O)c3ccco3)c(C#N)c3nc4ccccc4nc32)cc1	none
C/C(=N\NC(=O)c1ccc(NS(=O)(=O)c2cccs2)cc1)c1ccc(C(C)(C)C)cc1	none
Cc1ccc(C(=O)Nc2ccncc2)c(Cl)c1	none
O=[N+]([O-])c1ccc(O)c(Nc2ncnc3ccc(Br)cc23)c1	Scp1 inh 75 | Scp-1 conf 42 | MG interference inactive | Scp-1 Tm shift 14
O=Cc1c(Cl)[nH]c(=O)n1-c1ccccc1	none
O=c1[nH]c2cc3c(cc2cc1CN(Cc1cccnc1)Cc1nnnn1Cc1ccco1)OCCO3	Scp1 inh 84 | Scp-1 conf inactive | MG interference inactive
CC1(N=Cc2cc(Cl)ccc2O)COP(=O)(NC2CCCC2)OC1 (configuration not stated)	none
CCCCCCCCN1C(=O)[C@H](CC(=O)NCc2cccc(C(F)(F)F)c2)C[C@@]2(C(=O)OCC)CCC=C12	none (no result: DNMT1 block, Scp1 inh, STEP inh)
COc1ccccc1CN1CC(C(=O)NCc2cc(C(C)C)no2)CCC1=O (configuration not stated)	Scp1 inh 70 | Scp-1 conf inactive | MG interference inactive
COc1ccc(C(=O)O/N=C(/c2ccccc2)c2ccncc2)cc1OC	none
COc1ccc(-c2nonc2NC(=O)c2ccco2)cc1OC	Scp1 inh 57.8 | Scp-1 conf inactive | MG interference inactive
COc1ccc(CNC(=O)CN(C)S(=O)(=O)c2ccc3c(c2)n(C)c(=O)c(=O)n3C)cc1	none | Scp-1 conf inactive | MG interference inactive
S=C(c1ccccc1)N1CCN(C(=S)c2ccccc2)CC1	none
Cc1ccc(N(CC(=O)NC(C)(C)C)C(=O)CS(=O)CC(=O)Nc2ccc3c(c2)OCO3)cc1 (configuration not stated)	none
CCOC(=O)c1ccc2c(c1)N(CC)C(=O)c1ccccc1S2	Scp1 inh 83.1 | Scp-1 conf inactive | MG interference inactive
CC(C)C[C@H](NC(=O)OC(C)(C)C)C(=O)N[C@@H](CO)[C@H](O)[C@@H]1C[C@@H]1C(=O)NC1CCCCC1	none
O=C(Cc1n[nH]c(=O)c2ccccc12)OCC(=O)c1ccc(F)cc1	none
C[C@H](CO)N1C[C@H](C)[C@@H](CN(C)C(=O)Nc2ccc3c(c2)OCO3)Oc2ccc(NS(=O)(=O)c3cn(C)cn3)cc2C1=O	Scp1 inh 68.9 | Scp-1 conf inactive | MG interference inactive
O=C(OCc1cc(=O)n2ccsc2n1)c1ccccc1O	Scp1 inh 53.0 | Scp-1 conf inactive | MG interference inactive
Cc1oc(-c2cccs2)nc1CNC[C@H]1O[C@@H](n2cnc(C(N)=O)n2)[C@H](O)[C@@H]1O	none
Cc1ccnc(NS(=O)(=O)c2ccc(NC(=O)Cc3ccc(F)cc3)cc2)n1	none
CC(Nc1nc(-c2ccc(F)cc2)cs1)c1nc2cc(C(F)(F)F)ccc2n1CCOCCO (configuration not stated)	none
O=C(CCc1nnc2ccc(NCc3ccco3)nn12)Nc1ccccn1	Scp1 inh 58.8 | Scp-1 conf 51.6 | MG interference inactive | Scp-1 Tm shift inactive
C=C(C)C(=O)Nc1cccc(C2=NOC3(C2)C[C@H](C(N)=O)N(C(=O)/C=C/C)C3)c1 (some centres not stated)	DNMT1 block 99.0, Scp1 inh 66.0, SUMO1-SIM PPI 59.6 | Scp-1 conf 57.4 | MG interference inactive | Scp-1 Tm shift inactive
NS(=O)(=O)c1ccc(NC(=O)CSc2nnc(NC3CC3)s2)cc1	Scp1 inh 87 | Scp-1 conf 47 | MG interference inactive | Scp-1 Tm shift inactive
Cc1cccc(C(=O)NC2CCN(C(=O)NCc3ccccc3)CC2)c1	Scp1 inh 75.2 | Scp-1 conf 60.1 | MG interference inactive | Scp-1 Tm shift inactive
FC(F)(F)c1cnc(C(c2ccccc2)c2ncn[nH]2)c(Cl)c1 (configuration not stated)	Scp1 inh 98.5 | Scp-1 conf inactive | MG interference inactive
COc1ccc(CC(=O)Nc2ccc(F)c(Cl)c2)cc1S(=O)(=O)N1CCOCC1	none
COc1ccccc1-n1c(SCC(=O)N2CCCCC2)nc2cccnc21	Scp1 inh 95.4 | Scp-1 conf inactive | MG interference inactive
Cn1c(N)c(C(=O)CSc2nnc(-c3c[nH]c4ccccc34)n2C2CC2)c(=O)[nH]c1=O	none
CN(/N=C/c1ccncc1)c1cnn(-c2ccc(F)c(Cl)c2)c(=O)c1Cl	Scp1 inh 54 | Scp-1 conf inactive | MG interference inactive
CC(C)(C)N1CCC1CN (configuration not stated)	none
COC(=O)c1cc(S(=O)(=O)Nc2cc(S(=O)(=O)N(C)C)ccc2C)oc1C	none
CCN1CCN(c2ccc(NC(=O)c3cc4ccccc4cc3OC)cc2C)CC1	Scp1 inh 65 | Scp-1 conf inactive | MG interference inactive
Cc1cccc(C(=O)Oc2c(Br)cc(Br)cc2/C=N/NC(=O)c2ccncc2)c1	none
Cc1cc(C)n(CCCNC(=O)C2CC(=O)N(Cc3ccccc3)C2)n1 (configuration not stated)	none | Scp-1 conf inactive | MG interference inactive
Cn1cc(Cl)c(C(=O)Nc2cccc(Cl)c2Cl)n1	Scp1 inh 72.0 | Scp-1 conf 75.8 | MG interference inactive | Scp-1 Tm shift inactive
Cc1ccccc1CNC(=O)C1CCC(=O)N(Cc2cccc(F)c2)C1 (configuration not stated)	none | Scp-1 conf inactive | MG interference inactive

Screens from PubChem BioAssay.
